Activity calls are given as the source filed them. The calls are words filed in the database; no cut-off is given here.
Legend:
Bile acid receptor = biological target: T1, Bile acid receptor (Homo sapiens, UniProt Q96RI1); experiment: Transactivation of human FXR expressed in human HeLa cells co-expressing BSEP after 24 hrs by dual-glo luciferase reporter gene assay; assay type: cell-based
T1 sequence (Q96RI1 whole entry): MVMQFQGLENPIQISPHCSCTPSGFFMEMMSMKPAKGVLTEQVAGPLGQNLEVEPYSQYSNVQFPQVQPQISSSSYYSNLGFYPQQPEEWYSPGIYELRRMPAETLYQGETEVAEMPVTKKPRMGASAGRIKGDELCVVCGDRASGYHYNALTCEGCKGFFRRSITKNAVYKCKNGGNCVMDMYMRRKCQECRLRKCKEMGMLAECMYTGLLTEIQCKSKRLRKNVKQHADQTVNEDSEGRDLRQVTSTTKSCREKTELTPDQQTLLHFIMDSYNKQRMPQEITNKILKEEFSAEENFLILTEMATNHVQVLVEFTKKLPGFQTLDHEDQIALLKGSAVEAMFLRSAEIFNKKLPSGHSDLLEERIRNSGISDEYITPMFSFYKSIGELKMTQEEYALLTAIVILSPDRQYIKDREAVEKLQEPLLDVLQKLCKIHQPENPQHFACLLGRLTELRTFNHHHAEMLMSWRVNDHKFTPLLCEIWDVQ
Summary of the method: (§1)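 HeLa cells in DMEM/10% FCS at 37 °C, 5% CO2; switched to 0.5% charcoal-stripped FCS before calcium phosphate co-transfection with pcDNA3-hFXR, pSG5-hRXR, BSEP promoter–firefly luciferase reporter and pRL-SV40 renilla. Compound in 0.1% DMSO, phenol red-free medium, 24 h.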

[1] = biological target: T2, Bile acid receptor (Homo sapiens) (UniProt Q96RI1); experiment: Transactivation of human FXR expressed in human HeLa cells co-expressing BSEP at 50 uM after 24 hrs by dual-glo luciferase reporter gene assay relative to GW4064; assay type: cell-based; summary of the method: as §1
T2 sequence (whole entry): T1 sequence (Q96RI1 whole entry)

[2] = biological target: T3, Bifunctional epoxide hydrolase 2 (Homo sapiens, UniProt P34913); experiment: Inhibition of recombinant human sEH using PHOME as substrate preincubated for 30 mins followed by substrate addition measured for 30 mins by fluorescence photometric method
T3 sequence (P34913 whole entry): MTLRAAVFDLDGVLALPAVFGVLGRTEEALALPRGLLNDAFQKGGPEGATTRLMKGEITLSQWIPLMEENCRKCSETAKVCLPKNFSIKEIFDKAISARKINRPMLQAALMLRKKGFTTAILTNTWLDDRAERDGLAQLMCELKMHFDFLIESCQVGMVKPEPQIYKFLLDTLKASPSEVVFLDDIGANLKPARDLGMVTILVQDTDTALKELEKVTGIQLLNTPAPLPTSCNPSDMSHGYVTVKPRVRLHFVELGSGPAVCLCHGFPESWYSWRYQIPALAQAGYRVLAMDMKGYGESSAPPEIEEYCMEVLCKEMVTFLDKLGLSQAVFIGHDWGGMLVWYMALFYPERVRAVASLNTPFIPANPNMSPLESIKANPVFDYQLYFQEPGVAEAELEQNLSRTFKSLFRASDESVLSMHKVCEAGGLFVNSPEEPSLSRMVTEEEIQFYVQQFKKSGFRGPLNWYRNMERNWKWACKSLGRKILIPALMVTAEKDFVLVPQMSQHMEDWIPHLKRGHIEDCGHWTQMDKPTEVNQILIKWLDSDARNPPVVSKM
Summary of the method: (§2)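 Recombinant human sEH in Bis-Tris buffer pH 7, 0.1 mg/mL BSA, 0.01% Triton X-100 (final), preincubated 30 min at room temperature with compound (1% DMSO final). PHOME added at 50 μM final; 6-methoxynaphthaldehyde fluorescence read each minute for 30 min.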

[3] = biological target: T4, Bifunctional epoxide hydrolase 2 (Homo sapiens) (UniProt P34913); experiment: Inhibition of recombinant human sEH at 50 uM using PHOME as substrate preincubated for 30 mins followed by substrate addition measured for 30 mins by fluorescence photometric method; summary of the method: as §2
T4 sequence (whole entry): T3 sequence (P34913 whole entry)

SMILES | IC50 ([2]; read-out: IC50) | inhibition [3] | IC50 [2] | EC50 (Bile acid receptor) | Emax [1]
Cc1cccc(C(=O)NCc2ccc(C(=O)O)cc2)c1 | – | 37% | – | – | inactive
O=C(O)c1ccc(CNC(=O)c2ccccc2)cc1 | – | 16% | – | – | 12%
CC(C)(C)c1ccc(C(=O)NCc2ccc(C(N)=O)cc2)cc1 | 1200 nM | – | – | 3800 nM | 27%
O=C(O)c1ccc(CNC(=O)C2CCCCC2)cc1 | – | 37% | – | – | inactive
CC(C)(C)c1ccc(C(=O)NCc2ccc(OCC(=O)O)cc2)cc1 | 19000 nM | – | – | 730 nM | 21%
CC(C)(C)c1ccc(C(=O)NCc2ccc(CO)cc2)cc1 | 2050 nM | – | – | – | inactive
CC(C)(C)c1ccc(C(=O)NCc2ccc(CCC(=O)O)cc2)cc1 | 1630 nM | – | – | 350 nM | 16%
O=C(O)c1ccc(CNC(=O)C2CCNCC2)cc1 | – | < 3% | – | – | inactive
O=C(O)c1ccc(CNC(=O)c2ccc(-c3ccccc3)cc2)cc1 | – | – | – | – | 24%
CN(C)c1ccc(C(=O)NCc2ccc(C(=O)O)cc2)cc1 | – | 19% | – | – | inactive
COc1ccc(C(=O)NCc2ccc(C(=O)O)cc2)cc1OC | – | 26% | – | 370 nM | 18%
CC(C)(C)c1ccc(C(=O)NCc2ccc(CC(=O)O)cc2)cc1 | 20000 nM | – | – | 6400 nM | 19%
O=C(O)c1ccc(CNC(=O)c2ccccc2-c2ccccc2)cc1 | – | 19% | – | – | 22%
CNC(=O)c1ccc(CNC(=O)c2ccc(C(C)(C)C)cc2)cc1 | 1900 nM | – | – | 340 nM | 29%
CC(=O)Nc1ccc(CNC(=O)c2ccc(C(C)(C)C)cc2)cc1 | 1120 nM | – | – | 2900 nM | 31%
CC(C)(C)c1ccc(C(=O)NCc2ccc(C(=O)O)cc2)cc1 | 4200 nM | – | – | 370 nM | 13%

SMILES | IC50 ([2]; read-out: IC50) | inhibition [3] | IC50 [2] | EC50 (Bile acid receptor) | Emax [1]
COc1cc(C(=O)NCc2ccc(C(=O)O)cc2)ccc1C(C)(C)C | 5040 nM | – | – | 1200 nM | 23%
CC(C)(C)c1ccc(C(=O)NCc2ccc(N)cc2)cc1 | 3500 nM | – | – | – | inactive
O=C(O)c1ccc(CNC(=O)c2ccc(Cl)c(Cl)c2)cc1 | 10500 nM | – | – | – | inactive
Cc1ccc(C(=O)NCc2ccc(C(=O)O)cc2)cc1 | – | 24% | – | – | 15%
CC(C)Oc1ccc(CNC(=O)c2ccc(C(C)(C)C)cc2)cc1 | – | – | Nd(Insoluble) | 170 nM | 26%
CC(C)(C)c1ccc(C(=O)NCc2ccc(C(=O)O)cc2F)cc1 | 1430 nM | – | – | 7.8 nM | 26%
Cc1ccc(C(=O)NCc2ccc(C(=O)O)cc2)c(C)c1 | – | 7% | – | – | inactive
O=C(O)c1ccc(CNC(=O)c2cccc(-c3ccccc3)c2)cc1 | 10000 nM | – | – | 670 nM | 14%
CN(C)C(=O)c1ccc(CNC(=O)c2ccc(C(C)(C)C)cc2)cc1 | 4600 nM | – | – | 170 nM | 17%
Cc1ccccc1C(=O)NCc1ccc(C(=O)O)cc1 | – | 14% | – | – | inactive
CC(=O)NS(=O)(=O)c1ccc(CNC(=O)c2ccc(C(C)(C)C)cc2)cc1 | 12700 nM | – | – | – | inactive
CC(C)(C)c1ccc(C(=O)NCc2ccc(-c3nnn[nH]3)cc2)cc1 | 18200 nM | – | – | 120 nM | 23%
CC(C)(C)c1ccc(C(=O)NCc2ccc(S(C)(=O)=O)cc2)cc1 | 1200 nM | – | – | 3800 nM | 34%
CC(C)(C)c1ccc(C(=O)NCc2ccc(C(=O)O)c(F)c2)cc1 | 20300 nM | – | – | 140 nM | 28%
O=C(O)c1ccc(CNC(=O)c2ccc(C(F)(F)F)c(C(F)(F)F)c2)cc1 | – | 55% | – | – | inactive
CC(C)(C)c1ccc(NC(=O)Nc2ccc(C(=O)O)cc2)cc1 | 18500 nM | – | – | 3800 nM | 14%

More lines, main results first:

IC50 ([2]; read-out: IC50) | inhibition [3] | IC50 [2] | SMILES | EC50 (Bile acid receptor) | Emax [1]
220 nM | – | – | CC(C)(C)c1ccc(C(=O)NCc2ccc(OC(F)(F)F)cc2)cc1 | 160 nM | 26%
157 nM | – | – | CC(=O)c1ccc(CNC(=O)c2ccc(C(C)(C)C)cc2)cc1 | 100 nM | 29%
220 nM | – | – | C[S+]([O-])c1ccc(CNC(=O)c2ccc(C(C)(C)C)cc2)cc1 (stereo not drawn) | 1300 nM | 24%
280 nM | – | – | CC(C)(C)c1ccc(C(=O)NCc2ccc(S(N)(=O)=O)cc2)cc1 | 1400 nM | 16%
510 nM | – | – | CC(C)(C)c1ccc(C(=O)NCc2ccc(C=O)cc2)cc1 | 5300 nM | 22%
910 nM | – | – | CC(C)(C)c1ccc(C(=O)NCc2ccc(C#N)cc2)cc1 | – | inactive
120 nM | – | – | CSc1ccc(CNC(=O)c2ccc(C(C)(C)C)cc2)cc1 | 100 nM | 33%
430 nM | – | – | COc1ccc(CNC(=O)c2ccc(C(C)(C)C)cc2)cc1 | 150 nM | 19%
390 nM | – | – | CC(C)(C)c1ccc(C(=O)NCc2ccc(SC(F)(F)F)cc2)cc1 | 0.4 nM | 19%
570 nM | – | – | CCOc1ccc(CNC(=O)c2ccc(C(C)(C)C)cc2)cc1 | 160 nM | 31%
660 nM | – | – | CC(C)(C)c1ccc(C(=O)NCc2ccc(NC(=O)C(F)(F)F)cc2)cc1 | 260 nM | 20%
650 nM | – | – | CC(C)(C)c1ccc(C(=O)NCc2ccc(NS(C)(=O)=O)cc2)cc1 | 44 nM | 22%
137 nM | – | – | CC(C)(C)c1ccc(C(=O)NCc2ccc(S(N)(=O)=O)cc2F)cc1 | 970 nM | 34%
170 nM | – | – | CC(C)(C)c1ccc(C(=O)NCc2ccc(C(=O)O)cc2Cl)cc1 | 7500 nM | 25%
680 nM | – | – | Cc1cc(C(=O)O)ccc1CNC(=O)c1ccc(C(C)(C)C)cc1 | – | inactive

Source: ChEMBL document CHEMBL4017509, “A Dual Modulator of Farnesoid X Receptor and Soluble Epoxide Hydrolase To Counter Nonalcoholic Steatohepatitis” (J Med Chem, 2017)
